This sample holds only a part of the variants without activity.
B1: tRNA (parent)
chain: CUCUCGGUAGCCAAGUUGGUUUAAGGCGCAAGACUUUAAUUUAUCACUACGAAAUCUUGAGAUCGGGCGUUCGACUCGCCCCCGGGAGAUUUUUUCCUCGAGCAA

Variants of: B1
Test: nonsense suppression (GFP-seq) (ratio to wild type); higher = more function; SUP4oc tRNA, yeast GFP reporter sort-seq
Method in brief: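 To measure nonsense suppression, tRNA variants from a library carrying ~3% random mutations were integrated into the yeast genome alongside RFP and a GFP ochre reporter under galactose control. Growth took place in raffinose/galactose medium supplemented with 80 mg/L adenine, followed by sorting into GFP/RFP bins and Illumina sequencing of each bin (phred ≥30). For each variant with ≥100 reads and ≥30 cells, the bin median GFP/RFP values were weighted by its estimated cell share per bin and referenced to the unmutated parent tRNA.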

Question: For CUCUCGGUAGCCAAGUUGGUUUAAGGCGCAAGACUUUAAUUUAUCACUACGAAAUCUUGAGAUCGGGCGUUCGACUCGCCCUCGGGAGAUUUUUUCCUCGAGCAA [C82U], which nonsense suppression is on record?
Answer: 1.05

Question: For CUCUCGGUAGCCAAGUUGGUUUAAGGCGCAAGACUUUAAUUUAUCACUACGAAGUCUUGAGAUCGGGCGUACGACUCGCCCCCGGGAGAUUUUUUCCUCGAGCAA [A54G U71A], which nonsense suppression is on record?
Answer: ≤ 0.026

Question: For CUCUCGGUAGCCCAGUUGGUUUAAGGCGCAAGACUUUAAUUUAUCACUACGAAAUCUUGGGAUCGGGCGUUCGACUCGCCCCCGGGAGAUUUUUUCCUCGAGCAA [A13C A60G], which nonsense suppression is on record?
Answer: 0.392

Question: Which nonsense suppression does the source give for CUCUCGGUAGCCAAGCUGGUUUAAGGCGCAAGACUUUAAUUUAUCACUACGAAAUCUUGAGAUCGGGCGUUCGACACGCCCCCGGGAGUUUUUUUCCUCGAGCAA [U16C U76A A89U] here?
Answer: ≤ 0.026

Question: With CUCUCGGUAGCCAAGUUGGUUUAAGGCGCAAGACUUUAAUUUAUCACUACGAAAUCUUGAGAGCGGGCGUUCGACUCGCCCCCGAGAGAUUUUUUCCUCGAGCAA [U63G G85A] as the variant, how does the nonsense suppression read?
Answer: 0.787

Question: With CUCUCGGUAGCUAAGUUGGCUUAAGGCGCAAGACUUUAAUUUAUCACUACGAAAUCUUGAGAUCGGGCGUUCGACUCGCCCCCGGGAGAUUUUUUCCUCGAGCAA [C12U U20C] as the variant, how does the nonsense suppression read?
Answer: 0.177

Question: For CUCUCGGUAGCCAAGUUGGUUUAAGGCGCAAGACCUUAAUUUAUCACUACGAAAUCUUGAGAUCGGGCGAUCGACUCGCCCCCGGGAGAUUUUUUCCUCGAGCAA [U35C U70A], which nonsense suppression is on record?
Answer: ≤ 0.026

Question: Which nonsense suppression does the source give for CUCUCGGUAGCCAAGUGGGUUUAAGGCGCAAGACUUUAAUUUAUCACUACGAAAUCUUGACAUCGGGCGUUCGACUCGCCCCCGGGAGAUUUUUUCCUCGAGCAA [U17G G61C] here?
Answer: 0.371

Question: For CUCUCGGUAGCCAAGUUGGUGUAAGGCGCAAGACUUUAAUUUAUCACUACGAAAUCGUGAGAUCGGGCGUUCGACUCGCCCCCGGGAGAUUUUUUCCUCGAGCAA [U21G U57G], which nonsense suppression is on record?
Answer: ≤ 0.026

Question: With CUCUCGGUAGCCAAGUUGGUCUAAGGCGCAAGACUUUAAUUUAUCACUACGAAAUCUUGAGGUCGGGCGUUCGACUCGCCCCCGGGAGAUUUUUUCCUCGAGCAA [U21C A62G] as the variant, how does the nonsense suppression read?
Answer: 0.0282

Question: With CUAUCGGUAGCCAAGUUGGUUUAAGGCGCAAGACUUUAAUUUAUCACUACGAAAUCUUGAGAUCGGGCGGUCGACUCGCCCCCGGGAGAUUUUUUCCUCGAGCAA [C3A U70G] as the variant, how does the nonsense suppression read?
Answer: ≤ 0.026

Question: For CUCUCGGUAGCCAAGUUGGCUUAAGGCGCAUGACUUUAAUUUAUCACUACGAAAUCUUGAGAUCGGGCGUUCGACUCGCCCCCGGGAGAUUUUUUCCUCGAGCAA [U20C A31U], which nonsense suppression is on record?
Answer: 0.0722

Question: Which nonsense suppression does the source give for CUCUCGGUAGCCAAGUUCAUUUAAGGCGCAAGACUUUAAUUUAUCACUACGAAAUCUUGAGAUCGAGCGUUCGACUCGCCCCCGGGAGAUUUUUUCCUCGAGCAA [G18C G19A G66A] here?
Answer: ≤ 0.026

Question: For CUCCCGGUAGCCAGGUUGGUUUAAGGCGCAAGACUUUAAUUUAUCACUACGAAAUCUUGAAAUCGGGCGUACGACUCGCCCCCGGGAGAUUUUUUCCUCGAGCAA [U4C A14G G61A U71A], which nonsense suppression is on record?
Answer: ≤ 0.026

Question: For CUCUCGGUAGCCAAGUUGGUUUAAGGCGCAAGACUUUAAUUUAUCACUACGAAAUCUUGAGAUCGGGCGUUCGUCUCACCCCCGGGAGAUUUUUUCCUCGAGCAA [A74U G78A], which nonsense suppression is on record?
Answer: 0.0557

Question: For CUCUCGGUAGCCAAGUUGGUUUAAGUCGCAGGACUUUAAUUUAUCACUACGAAUUCCUGAGAUCGGGCGUUCCACUCGCCCCCGGGAGAUUUUUUCCUCGAGCAA [G26U A31G A54U U57C G73C], which nonsense suppression is on record?
Answer: ≤ 0.026

Question: With CUCUCGGUAGCUAAGUUGGUUUAAGGCGCAAGACCUUAAUUUAUCACUACGAAAUCUUGAGAUCGGGCGUUCGACUCGCCCCCGGGAGAUUUUUUCCUCGAGCAA [C12U U35C] as the variant, how does the nonsense suppression read?
Answer: 0.0352

Question: For CUCUCGGGAGCCAAGUUGGUUUAAUGCGCAAGACUUUAAUUUAUCACUACGAAUUCUUGAGAUCGGGCGGUCCACUCGCCCCCGGGAGAUUUUUUCCUCGAGCAA [U8G G25U A54U U70G G73C], which nonsense suppression is on record?
Answer: ≤ 0.026

Question: Which nonsense suppression does the source give for CUCUUGGUAGUCAAGUUGGUUUAAGGCGCAAGACUUUAAUUUAUCACUACGAAAUCUUGAGAUCGAGCGUUCGACUCGCCCCCGGGAGAUUUUUUCCUCGAGCAA [C5U C11U G66A] here?
Answer: ≤ 0.026

Question: For CUAUCGGUAGCGAAGUUUGGUUAAGGCGCAAGACUUUAAUUUAUCACUACGAAAUCUUGAUAUCGGGCGGUCGAGUCGCCCCCGGGAGAUUUUUUCCUCGAGCAA [C3A C12G G18U U20G G61U U70G C75G], which nonsense suppression is on record?
Answer: ≤ 0.026

Question: With CUCUCGGUAGCCAAGUUGGUUUAAGGCGCAAGACUUUAAUUUAUCACUACGAAAUCUUGAGAUCGGGCCUUCGACUGGCCCCCGGGAGAUUUUUUCCUCGAGCAA [G69C C77G] as the variant, how does the nonsense suppression read?
Answer: ≤ 0.026

Question: Which nonsense suppression does the source give for CUCUCGGUAGCCAAGUUGGUAUAAGGCGCAAGACUUUAAUUUAUCACUACGAAAUCUUGAGAUCGGGCGUUCGACUCGUCCCCGGGAGAUUUUUUCCUCGAGCAA [U21A C79U] here?
Answer: 0.444

Question: Which nonsense suppression does the source give for CUCUCGGUAGCCAAGUUGGUUUAAGGCCCAAGACUUUAAUUUAUCACUACGAAAUCUUGAGAUCGGGCGUUCGACUCACCCCCGGGAGAUUUUUUCCUCGAGCAA [G28C G78A] here?
Answer: 0.0288

Question: Which nonsense suppression does the source give for CUCUCGGUAACCAAGUUGGUUUAAGGCGCACGACUUUAAUUUAUCACUACGAAAUCUUGAGAUCGGGCGUUCGACUCGCCCCCGGGAGAUUUUUUCCUCGAGCAA [G10A A31C] here?
Answer: ≤ 0.026

Question: With CUCUCGGCAGCCAAGUUGGUUUAUGGCGCAAGACUUUAAUUUAUCACUACGAAAUCUUGAGAUCGGGCGUCCGACUCGCCCCCGGGAGAUUUUUUCCUCGAGCAA [U8C A24U U71C] as the variant, how does the nonsense suppression read?
Answer: ≤ 0.026

Question: With CUCUCGGUAGCCAAGUUGGUUUAAGGCGCAAGACUUUAAUUUAUCACUACGAACUCUUGAGAUCGGGCGUUCGACCCGCCCCCGGGAGAUUUUUUCCUCGAGCAA [A54C U76C] as the variant, how does the nonsense suppression read?
Answer: 0.232

Question: For CUCUCGGUAGCAAAGUUUGUUUAAGGCGCAAGACUUUAAUUUAUCACUACGAAAUCUUGAGAUCGGGCGCUCGACUCGCCCCCGGGAUAUUUUUUCCUCGAGCAA [C12A G18U U70C G88U], which nonsense suppression is on record?
Answer: ≤ 0.026

— the RNAGym collection of RNA variant scans (doi:10.1101/gad.245936.114)
